hERG rescue – hERG rescue from dofetilide block, primary screen, cell-based, CHO-hERG, FluxOR thallium flux, dofetilide IC70; Voltage-gated inwardly rectifying potassium channel KCNH2 (Homo sapiens), Q12809; dofetilide IC70 present; activation (rescue from dofetilide block), less the hit threshold, % at 10 µM; hit rate 0.51% among 310,000; AID 1511, 2009;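 active = activation above the mean of controls blocked by dofetilide plus 5 SD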;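 note: thallium influx through hERG after potassium depolarization seen as dye fluorescence rise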
KCNQ1 pot – potentiators or activators of KCNQ1 channel, primary screen, cell-based, thallium flux, high-throughput; Potassium voltage-gated channel subfamily KQT member 1 (Homo sapiens), P51787; CHO-K1 KCNQ1, thallium flux FluxOR fluorescence; hits give high values; B-score at 10 µM; hit rate 0.35% among 310,000;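 active = fluorescence ratio B-score, a plate-corrected score, at least three library SD, with initial intensity B-score within 5 SD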
Target sequence (P51787 whole entry, looked up): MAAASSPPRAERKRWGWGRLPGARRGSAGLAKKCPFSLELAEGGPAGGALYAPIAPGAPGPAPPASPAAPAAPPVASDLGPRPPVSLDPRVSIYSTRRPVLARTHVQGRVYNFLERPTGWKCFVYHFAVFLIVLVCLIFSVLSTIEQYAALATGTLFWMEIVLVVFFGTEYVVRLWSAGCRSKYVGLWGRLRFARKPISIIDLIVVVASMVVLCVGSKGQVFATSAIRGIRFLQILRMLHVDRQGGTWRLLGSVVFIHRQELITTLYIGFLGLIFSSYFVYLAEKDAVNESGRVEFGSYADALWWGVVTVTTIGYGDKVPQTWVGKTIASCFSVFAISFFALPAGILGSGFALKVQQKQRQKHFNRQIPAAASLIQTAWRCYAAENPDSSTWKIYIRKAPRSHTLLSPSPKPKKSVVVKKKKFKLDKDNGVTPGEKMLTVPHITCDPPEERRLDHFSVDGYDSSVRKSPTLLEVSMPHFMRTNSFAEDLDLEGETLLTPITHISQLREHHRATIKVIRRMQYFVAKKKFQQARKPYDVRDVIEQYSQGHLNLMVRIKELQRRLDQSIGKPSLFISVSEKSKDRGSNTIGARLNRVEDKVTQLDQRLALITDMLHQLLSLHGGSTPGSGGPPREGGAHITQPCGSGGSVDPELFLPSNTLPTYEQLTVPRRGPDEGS
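Assay system: stable KCNQ1 CHO-K1 line; medium: assay buffer, equal DMSO in all wells; timing: 90 min dye loading and 20 min compound exposure, both at room temperature; technique: kinetic FluxOR thallium fluorescence, 10-s 1-Hz baseline, 110-s post-stimulus read; read-out basis: B score of baseline-normalized fluorescence ratio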
KCNK3 inh – human KCNK3 channel inhibitors, primary screen, CHO cells, FluxOR thallium flux, B-score. FluxOR fluorescence; hits give low values. hit rate 0.84% among 340,000. B-score at 10 µM;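 active = B-score under library mean minus 4 SD, starting fluorescence ratio at most library mean plus 5 SD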;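 note: more negative B-score means stronger inhibition of thallium flux through KCNK3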
KCNK9 inh – KCNK9 potassium channel inhibitors, primary screen, HEK293 cells, thallium flux; Potassium channel subfamily K member 9 (Homo sapiens), Q9NPC2; FluxOR thallium flux fluorescence; hits give low values; B-score at 10 µM; hit rate 1.2% among 310,000; AID 488922, 2010;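 active = ratio B-score over 3 SD below the library mean, with starting fluorescence within 5 SD of its mean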;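 note: negative B-score means less thallium flux so channel inhibition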
PHOSPHO1 inh – PubChem AID 1565; recombinant PHOSPHO1, absorbance phosphatase assay; hit rate 1.1% among 290,000; Phosphoethanolamine/phosphocholine phosphatase (Homo sapiens), Q8TCT1; inhibition, % at 13.3 µM; in the data active = inhibition above about 60%
KCNQ1 block – inhibitors of human KCNQ1 channel, primary screen, cell-based, thallium flux, high-throughput. Potassium voltage-gated channel subfamily KQT member 1 (Homo sapiens), P51787. CHO-K1 KCNQ1, FluxOR thallium flux fluorescence; hits give high values. B-score at 10 µM. hit rate 1.3% among 310,000. AID 2642, 2010;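 active = compounds whose thallium flux B-score, printed positive for inhibition, exceeds three library SD while starting fluorescence stays within three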;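 note: channel opened by potassium depolarization with thallium stimulus after 20 min compound exposure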
The depositor's hits bear a star; i = inactive; x = no result shown. This is a sample that favours compounds with a hit; in the whole collection about 4% have one here.

SMILES	hERG rescue	KCNQ1 pot	KCNK3 inh	KCNK9 inh	PHOSPHO1 inh	KCNQ1 block
O=C(c1sc2ccccc2c1Cl)N1CCN(c2ncccn2)CC1	-8	i	i	i	-6	i
CC(CN1C(C)CCCC1C)OC(=O)c1cccc(F)c1 (stereo unspecified)	-9	i	i	i	36	i
c1ccc(CCCCN2C(Nc3ccccc3)=NC[C@@H]2Cc2ccccc2)cc1	x	x	i	x	x	x
Cn1c(Oc2ccc(Cl)c3cccnc23)nc2c1c(=O)n(Cc1ccccc1Cl)c(=O)n2C	x	x	x	x	27	x
CCOC(=O)c1c(NS(C)(=O)=O)sc2c1CCC(C)C2 (stereo unspecified)	1	8*	i	i	32	i
S=C(NCCC(c1ccccc1)c1ccccc1)Nc1ccccc1Cl	-16	i	i	i	45	12*
COc1ccc(NC(=O)/C(=C/c2ccc(OC(C)=O)c(OC)c2)NC(C)=O)cc1	-3	88*	i	i	-7	i
C/C(=N\OCc1ccc(C#N)cc1)c1cc2ccccc2o1	-10	i	i	i	34	i
CCOc1ccccc1N1CCN(C(=O)CC(C)(C)C)CC1	-10	i	i	i	73*	i
CCCCNC(=O)COC(=O)c1ccc(SC)cc1OC	-11	i	i	i	24	i
CSc1ncccc1C(=O)OCC(=O)c1cccs1	-1	i	i	i	6	i
Cc1cc([N+](=O)[O-])ccc1NC(=S)NC(=O)C(c1ccccc1)c1ccccc1	-8	i	i	i	29	7*
CCCC(=O)Nc1c2c(nn1-c1ccc(C)cc1C)CSC2	-7	i	i	i	72*	i
CCn1c(N)c(C(=O)N2CCOCC2)sc1=S	-2	i	i	i	69*	i
Nc1scc2c(C(=O)N/N=C/c3ccc(Cl)cc3)nn(-c3ccccc3)c(=O)c12	-34	i	i	i	101*	i
COC(=O)c1cccnc1-n1c(=O)c2cccnc2n(Cc2cccc(OC)c2)c1=O	-10	i	i	i	2	i
COCCNC(=O)C(=O)NCC1OCCN1S(=O)(=O)c1ccc(F)cc1 (stereo unspecified)	-8	i	i	i	-14	i
COc1ccc(CNC(=O)c2sc(=S)n(-c3ccc(OC)cc3)c2N)cc1	-4	i	i	i	95*	i
O=C(c1cccs1)N1N=C(c2ccc(O)cc2)CC1c1ccccc1 (stereo unspecified)	-4	i	i	i	-4	i
Cc1ccc(-n2c(N)c(C(N)=O)sc2=S)cc1	-3	i	i	i	93*	i
O=C(CCNS(=O)(=O)c1ccc(F)c(F)c1)NCCN1CCOCC1	x	x	i	x	x	x
CC(C)CCNC(=O)Cn1c(=O)oc2cc(S(=O)(=O)N3CCc4ccccc43)ccc21	-1	i	i	-9.2*	20	i
Cc1ccccc1NC(=O)c1ccc(F)c(S(=O)(=O)N2CCN(c3ccccn3)CC2)c1	-10	i	i	i	38	i
CN(CC(=O)Nc1ccccc1C(F)(F)F)C(=O)CSCc1ccccc1	-13	i	i	i	x	i
CC(=O)Nc1nc2c(F)cccc2s1	3	18*	i	i	x	i
COC(=O)c1cc(=O)n(Cc2ccco2)c(=Nc2ccc(F)cc2)s1	-14	i	i	i	12	i
Cn1cc(S(=O)(=O)N2CCOCC2)cc1C(=O)O	x	x	i	x	x	x
